Assay results of several laboratories.
Protocols differ between the studies behind these lines.
Organism: Escherichia coli
Observed: microbial growth

Compound	technique	cell line	strain	time	notes	MIC
N=C(N)c1ccc(OCc2cc(COc3ccc(C(=N)N)cc3)cc(-c3ccccc3)c2)cc1	broth dilution	–	W3110	–	–	100 µg/mL
Fc1cccc(Cl)c1-c1nc2ccccc2[nH]1	broth dilution	–	ATCC25922	–	–	64 µg/mL
CNc1cccc2cc(C(=O)NCCc3cccc(C(=O)O)c3)c(=O)[nH]c12	broth dilution	–	ATCC25922	–	–	> 64 µg/mL
Cc1ccc(C)n1-c1ccc(-c2nnc(-c3ccc(Br)cc3)[nH]2)cc1	broth dilution	–	ATCC10536	18 h	–	125 µg/mL
O=C(CCc1ccc(O)c(O)c1)NCCCCCCCC[P+](c1ccccc1)(c1ccccc1)c1ccccc1.[Br-]	broth dilution	–	ATCC25922	18 h	–	> 32 µg/mL
N=C(N)c1ccccc1OCc1ccccc1COc1ccccc1C(=N)N	broth dilution	–	BW25113	–	–	> 200 µg/mL
Cc1cccc(NCc2ccc(Oc3ccccn3)cc2)c1	–	–	–	–	–	> 50 µg/mL
O=C(Nc1ccc2c(c1)OC(F)(F)O2)Nc1ccc(Cl)c(C(F)(F)F)c1	–	–	CFT073	–	–	> 100 µM
COc1cc(C(=O)Nc2ccc(C(=O)N[C@@H](CC(N)=O)C(=O)Nc3ccc(C(=O)Nc4ccc(C(=O)Nc5ccc(C(=O)O)cc5)c(O)c4OC(C)C)cc3)cc2)ccc1C#N	–	–	DSM1116	–	–	< 0.03 µg/mL
c1ccc(NCc2ccc(Oc3ccccn3)cc2)cc1	–	–	–	–	–	> 25 µg/mL
CC(C)Oc1c(NC(=O)c2ccc(NC(=O)[C@H](CC(N)=O)NC(=O)c3ccc(NC(=O)c4ccccc4[N+](=O)[O-])cc3)cc2)ccc(C(=O)Nc2ccc(C(=O)O)cc2)c1O	–	–	DSM1116	–	–	8 µg/mL
CC1=NN(CNC(=O)c2ccccn2)C(=O)C1=NNn1c(-c2ccccc2)nc2ccccc2c1=O	broth dilution	–	–	24 h	–	52 µM
NCCCNC1CCCCc2c1[nH]c1ccc(Br)cc21 (stereo not drawn)	broth dilution	–	ATCC25922	–	–	16 µg/mL
CC(C)Oc1c(NC(=O)c2ccc(NC(=O)[C@H](CC(N)=O)NC(=O)c3ccc(NC(=O)C(C)Sc4ccc(C#N)cc4)cc3)cc2)ccc(C(=O)Nc2ccc(C(=O)O)cc2)c1O (stereo partly drawn)	–	–	DSM1116	–	–	0.25 µg/mL
Cc1ccc(C)n1-c1ccc(-c2nnc(S)s2)cc1	broth dilution	–	ATCC10536	18 h	–	2 µg/mL
CCCc1nc(Cl)c2c(c1O)C(=O)C1=C(O)[C@]3(O)C(=O)C(C(N)=O)=C(O)[C@@H](N(C)C)[C@@H]3C[C@@H]1C2.Cl	broth dilution	–	ATCC25922	–	–	16 µg/mL
Cc1cc(C#N)ccc1C(=O)Nc1ccc(C(=O)N[C@@H](CC(N)=O)C(=O)Nc2ccc(C(=O)Nc3ccc(C(=O)Nc4ccc(C(=O)O)cc4)c(O)c3OC(C)C)cc2)cc1	–	–	DSM1116	–	–	0.5 µg/mL
N=C(N)c1cccc(OCc2ccccc2COc2cccc(C(=N)N)c2)c1	–	–	BW25113	–	–	> 200 µg/mL
CCCCCCC#Cc1cncc(-c2nnc(SCc3ccc(Cl)c(F)c3)n2C)c1	–	–	–	–	–	≥ 20 µg/mL
CCCCCC(=O)Oc1c(C)c(O)c(C(=O)/C=C/c2ccccc2)c(OC)c1C	broth dilution	–	ATCC25922	–	–	5000 µg/mL
O=C1NN=C(N=Cc2ccc(O)c(O)c2)C1=NNn1c(-c2ccccc2)nc2ccccc2c1=O	broth dilution	–	–	24 h	–	53.5 µM
Cc1ccc2nc(-c3ccncc3)[nH]c2c1	broth dilution	–	ATCC25922	–	–	64 µg/mL
COc1c(C)c(OC)c(C(=O)/C=C/c2ccccc2)c(OC)c1C	broth dilution	–	ATCC25922	–	–	5000 µg/mL
O=C(CCCCCCCC[P+](c1ccccc1)(c1ccccc1)c1ccccc1)Nc1ccc(O)c(O)c1.[Br-]	broth dilution	–	ATCC25922	18 h	–	> 32 µg/mL
N=C(N)c1ccc(OCc2cc(Br)cc(COc3ccc(C(=N)N)cc3)c2)cc1	–	–	BW25113	–	–	> 100 µg/mL
CCCCCCC#Cc1cncc(-c2nnc(SCc3ccc(Cl)cc3)n2C)c1	–	–	–	–	–	≥ 20 µg/mL
Cc1ccc2nc(-c3c4ccccc4cc4ccccc34)[nH]c2c1	broth dilution	–	ATCC25922	–	–	128 µg/mL

Compound	technique	cell line	strain	time	notes	MIC
N=C(N)c1ccc(OCc2cccc(COc3ccc(C(=N)N)cc3)c2)cc1	broth dilution	–	W3110	–	–	100 µg/mL
CC(C)Oc1c(NC(=O)c2ccc(NC(=O)[C@H](CC(N)=O)NC(=O)c3ccc(NC(=O)c4ccc(C#N)cc4)cc3)cc2)ccc(C(=O)Nc2ccc(C(=O)O)cc2)c1O	–	–	ATCC25922	–	–	0.02 µg/mL
Fc1ccc(NCc2ccc(Oc3ccccn3)cc2)cc1	–	–	–	–	–	> 12.5 µg/mL
COc1cccc(-c2nc3ccc(C)cc3[nH]2)c1	broth dilution	–	ATCC25922	–	–	128 µg/mL
CC1=NN(CNc2ccc(Cl)cc2)C(=O)C1=NNn1c(-c2ccccc2)nc2ccccc2c1=O	broth dilution	–	–	24 h	–	51.5 µM
CCCCCCC/C=C/C(=O)N1C(=O)/C(=C(/C)O)C(=O)C1CCC(=O)O (stereo not drawn)	–	K12	K12	–	–	> 200 µg/mL
Clc1ccc(-c2nc3ccccc3n2Cc2ccccc2)cc1Cl	broth dilution	–	ATCC25922	–	–	64 µg/mL
C[C@@H](O)[C@H]1C(=O)N2C(C(=O)O)=C(S[C@@H]3CN[C@H](C(=O)N(C)C)C3)[C@H](C)[C@H]12	broth dilution	–	ATCC35218	–	–	≤ 0.125 µg/mL
Cc1ccc(C)n1-c1ccc(-c2nnc(-c3ccc(N(C)C)cc3)[nH]2)cc1	broth dilution	–	ATCC10536	18 h	–	250 µg/mL
Cc1ccc2nc(-c3ccc(Cl)cc3Cl)[nH]c2c1	broth dilution	–	ATCC25922	–	–	64 µg/mL
C/C(=C\c1ccc(C#N)cc1)C(=O)Nc1ccc(C(=O)N[C@@H](CC(N)=O)C(=O)Nc2ccc(C(=O)Nc3ccc(C(=O)Nc4ccc(C(=O)O)cc4)c(O)c3OC(C)C)cc2)cc1	–	–	DSM1116	–	–	0.125 µg/mL
COc1cc(Cc2cnc(N)nc2N)cc(OC)c1OC	broth dilution	–	–	24 h	–	> 32 µg/mL
COc1ccc(-c2nc3ccc(C)cc3[nH]2)cc1O	broth dilution	–	ATCC25922	–	–	64 µg/mL
CNC(C)C1CCC(N)C(OC2C(N)CC(N)C(OC3OCC(C)(O)C(NC)C3O)C2O)O1 (stereo not drawn)	broth dilution	–	ATCC25922	–	–	0.5 µg/mL
N=C(N)c1ccc(OCCCCCOc2ccc(C(=N)N)cc2)cc1	broth dilution	–	ATCC25922	–	–	200 µg/mL
C=CCn1c(-c2ccc([N+](=O)[O-])cc2)nc2ccccc21	broth dilution	–	ATCC25922	–	–	64 µg/mL
O=C(Cc1ccc(O)c(O)c1)NCCCCCCCC[P+](c1ccccc1)(c1ccccc1)c1ccccc1.[Br-]	broth dilution	–	ATCC25922	18 h	–	> 32 µg/mL
O=[N+]([O-])c1ccc(-c2nc3cccc(O)c3[nH]2)o1	broth dilution	–	ATTC25922	–	–	2 µg/mL
N=C(N)c1ccc(OCc2ccc(-c3ccccc3)cc2COc2ccc(C(=N)N)cc2)cc1	–	–	BW25113	–	–	≥ 200 µg/mL
Cc1cc(C(=O)Nc2ccc(C(=O)N[C@@H](CC(N)=O)C(=O)Nc3ccc(C(=O)Nc4ccc(C(=O)Nc5ccc(C(=O)O)cc5)c(O)c4OC(C)C)cc3)cc2)ccc1C#N	–	–	DSM1116	–	–	0.5 µg/mL
CCCC(=O)Oc1c(C)c(O)c(C(=O)/C=C/c2ccccc2)c(OC)c1C	broth dilution	–	ATCC25922	–	–	5000 µg/mL
Cc1c(CN(C)C(=O)/C=C/c2cnc3c(c2)CC(CCN)C(=O)N3)oc2ccccc12.Cl (stereo not drawn)	broth dilution	–	MG1655	–	clinical isolate	8 µg/mL
O=C(Nc1ncc([N+](=O)[O-])s1)c1cc2ccccc2s1	–	–	–	–	–	< 50 µM
CCCCCCC/C=C/C(=O)N1CC(=O)/C(=C(\C)O)C1=O	–	K12	K12	–	–	> 200 µg/mL
CC(C)Oc1c(NC(=O)c2ccc(NC(=O)[C@H](CC(N)=O)NC(=O)c3ccc(NC(=O)Cc4ccc(C#N)cc4)cc3)cc2)ccc(C(=O)Nc2ccc(C(=O)O)cc2)c1O	–	–	DSM1116	–	–	1 µg/mL
N=C(N)c1ccc(OCc2ccc(COc3ccc(C(=N)N)cc3)cc2)cc1	–	–	BW25113	20 h	–	> 200 µg/mL
CCCCCCC/C=C/C(=O)N1C(=O)/C(=C(/C)O)C(=O)C1Cc1ccc(OC(C)(C)C)cc1 (stereo not drawn)	–	K12	K12	–	–	> 200 µg/mL
